Laboratory results reported in ChEMBL document CHEMBL1144198, “Nucleosides and oligonucleotides containing 1,2,3-triazole residues with nucleobase tethers: synthesis via the azide-alkyne 'click' reaction” (Bioorg Med Chem, 2008).

What was measured:
[1] = Cytotoxicity against WNV infected BHK21 cells at 15 uM; assay type: cell-based, Mesocricetus auratus; conditions: hamster, bhk-21, 15 µM
How it was run: (§1)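 Cellular toxicity measured at a single test concentration of 15 µM of drug in BHK cells run alongside the flavivirus CPE assays; reported as % toxicity.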

[2] = Cytotoxicity against DENV infected BHK21 cells at 15 uM; assay type: cell-based, Mesocricetus auratus; conditions: hamster, bhk-21, 15 µM; how it was run: as §1
West Nile virus = experiment: Antiviral activity against WNV infected in BHK21 cells assessed as inhibition of virus-induced cytopathic effect at 15 uM; assay type: functional; conditions: BHK-21
How it was run: (§2)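 Single test concentration 15 µM of drug in acutely infected BHK cells; inhibition of virus-induced cytopathogenicity read by CPE assay, reported as % inhibition.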

Yellow fever virus = experiment: Antiviral activity against YFV infected in BHK21 cells assessed as inhibition of virus-induced cytopathic effect at 15 uM; assay type: functional; conditions: BHK-21
dengue virus type 2 = experiment: Antiviral activity against DENV infected in BHK21 cells assessed as inhibition of virus-induced cytopathic effect at 15 uM; assay type: functional; conditions: BHK-21; how it was run: as §2
[3] = Cytotoxicity against YFV infected BHK21 cells at 15 uM; assay type: cell-based, Mesocricetus auratus; conditions: hamster, bhk-21, 15 µM
Hepatitis C virus = experiment: Antiviral activity against HCV assessed at 15 uM by ELISA; assay type: functional, Hepacivirus hominis
How it was run: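 HCV replicon replication in GS4.1 cells, read by ELISA-based replicon assay at a single test concentration of 15 µM of drug; reported as % inhibition.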

[4] = Cytotoxicity against human GS4.1 cells at 15 uM; assay type: cell-based
How it was run: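 Cellular toxicity of drug at a single test concentration of 15 µM in GS4.1 (HCV replicon) cells; reported as % toxicity.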

C#CCn1ccc(=O)[nH]c1=O
Activity [1]: 2.76% | Activity [2]: 2.76% | inhibition at 15 µM (West Nile virus): -4.57% | inhibition at 15 µM (Yellow fever virus): -11.3% | inhibition at 15 µM (dengue virus type 2): -4.6% | Activity [3]: 0.08% | inhibition at 15 µM (Hepatitis C virus): 12.1% | Activity [4]: -8.85%

C#CCn1ccc2c(Cl)ncnc21
Activity [1]: -9.83% | Activity [2]: -9.83% | inhibition at 15 µM (West Nile virus): 3.81% | inhibition at 15 µM (Yellow fever virus): -0.25% | inhibition at 15 µM (dengue virus type 2): -0.85% | Activity [3]: -19.45% | inhibition at 15 µM (Hepatitis C virus): 69.2% | Activity [4]: 1.84%

Cc1ccc(C(=O)OC[C@H]2O[C@@H](n3cc(Cn4ccc5c(Cl)nc(N)nc54)nn3)C[C@@H]2OC(=O)c2ccc(C)cc2)cc1
Activity [1]: 0.17% | Activity [2]: 0.17% | inhibition at 15 µM (West Nile virus): -1.44% | inhibition at 15 µM (dengue virus type 2): -2.39% | inhibition at 15 µM (Hepatitis C virus): 32.1% | Activity [4]: 6.49%

Nc1ncnc2c1ccn2Cc1cn([C@H]2C[C@H](O)[C@@H](CO)O2)nn1
Activity [1]: 3.14% | Activity [2]: 3.14% | inhibition at 15 µM (West Nile virus): 2.42% | inhibition at 15 µM (Yellow fever virus): 11% | inhibition at 15 µM (dengue virus type 2): 3.43% | Activity [3]: 4.48% | inhibition at 15 µM (Hepatitis C virus): -3.8% | Activity [4]: -3.79%

C#CCn1cnc2c(N)ncnc21
Activity [1]: 3.8% | Activity [2]: 3.8% | inhibition at 15 µM (West Nile virus): -1.77% | inhibition at 15 µM (Yellow fever virus): -2.81% | inhibition at 15 µM (dengue virus type 2): -3.4% | Activity [3]: -7.46% | inhibition at 15 µM (Hepatitis C virus): 2.99% | Activity [4]: -10.4%

Nc1ccn(Cc2cn([C@H]3C[C@H](O)[C@@H](CO)O3)nn2)c(=O)n1
Activity [1]: 9.41% | Activity [2]: 9.41% | inhibition at 15 µM (West Nile virus): 0.24% | inhibition at 15 µM (Yellow fever virus): 7.89% | inhibition at 15 µM (dengue virus type 2): 0.95% | Activity [3]: -4.62% | inhibition at 15 µM (Hepatitis C virus): 10.1% | Activity [4]: -5.59%

O=c1ccn(Cc2cn([C@H]3C[C@H](O)[C@@H](CO)O3)nn2)c(=O)[nH]1
Activity [1]: 9.5% | Activity [2]: 9.5% | inhibition at 15 µM (West Nile virus): -2.67% | inhibition at 15 µM (Yellow fever virus): 4.59% | inhibition at 15 µM (dengue virus type 2): 0.75% | Activity [3]: -4.57% | inhibition at 15 µM (Hepatitis C virus): 0.04% | Activity [4]: -5.59%

Cc1ccc(C(=O)OC[C@H]2O[C@@H](n3cc(Cn4ccc(N)nc4=O)nn3)C[C@@H]2OC(=O)c2ccc(C)cc2)cc1
Activity [1]: 4.08% | Activity [2]: 4.08% | inhibition at 15 µM (West Nile virus): -3.67% | inhibition at 15 µM (dengue virus type 2): -2.26% | inhibition at 15 µM (Hepatitis C virus): 15.6% | Activity [4]: -8.12%

Nc1nc(Cl)c2ccn(Cc3cn([C@H]4C[C@H](O)[C@@H](CO)O4)nn3)c2n1
Activity [1]: 1.3% | Activity [2]: 1.3% | inhibition at 15 µM (West Nile virus): 5.71% | inhibition at 15 µM (Yellow fever virus): 13.3% | inhibition at 15 µM (dengue virus type 2): 2.49% | Activity [3]: 8.55% | inhibition at 15 µM (Hepatitis C virus): 2.93% | Activity [4]: -3.3%

O=C(Nc1ncnc2c1ncn2Cc1cn([C@H]2C[C@H](O)[C@@H](CO)O2)nn1)c1ccccc1
Activity [1]: 5.54% | Activity [2]: 5.54% | inhibition at 15 µM (West Nile virus): -1.16% | inhibition at 15 µM (Yellow fever virus): 8.76% | inhibition at 15 µM (dengue virus type 2): 1.02% | Activity [3]: -2.91% | inhibition at 15 µM (Hepatitis C virus): 9.02% | Activity [4]: -3.55%

Cc1ccc(C(=O)OC[C@H]2O[C@@H](n3cc(Cn4ccc5c(Cl)ncnc54)nn3)C[C@@H]2OC(=O)c2ccc(C)cc2)cc1
Activity [1]: 0.31% | Activity [2]: 0.31% | inhibition at 15 µM (West Nile virus): -2.95% | inhibition at 15 µM (dengue virus type 2): -1.05% | inhibition at 15 µM (Hepatitis C virus): 49.2% | Activity [4]: 20.77%

Nc1ncnc2c1ncn2Cc1cn([C@H]2C[C@H](O)[C@@H](CO)O2)nn1
Activity [1]: 7.85% | Activity [2]: 7.85% | inhibition at 15 µM (West Nile virus): -0.43% | inhibition at 15 µM (Yellow fever virus): 8.36% | inhibition at 15 µM (dengue virus type 2): 1.02% | Activity [3]: -2.12% | inhibition at 15 µM (Hepatitis C virus): 7.54% | Activity [4]: -0.61%

Cc1ccc(C(=O)OC[C@H]2O[C@@H](n3cc(Cn4ccc(=O)[nH]c4=O)nn3)C[C@@H]2OC(=O)c2ccc(C)cc2)cc1
Activity [1]: 3.37% | Activity [2]: 3.37% | inhibition at 15 µM (West Nile virus): -2.84% | inhibition at 15 µM (dengue virus type 2): 0.82% | inhibition at 15 µM (Hepatitis C virus): 11.3% | Activity [4]: -4.12%

OC[C@H]1O[C@@H](n2cc(Cn3cnc4c3ncn3ccnc43)nn2)C[C@@H]1O
Activity [1]: -2.95% | Activity [2]: -2.95% | inhibition at 15 µM (West Nile virus): -2.44% | inhibition at 15 µM (Yellow fever virus): 4.39% | inhibition at 15 µM (dengue virus type 2): 2.23% | Activity [3]: -11.67% | inhibition at 15 µM (Hepatitis C virus): 6.07% | Activity [4]: -2.24%
